Measured values reported in ChEMBL document CHEMBL4265973, “Broad-spectrum antibacterial amphiphilic aminoglycosides: A new focus on the structure of the lipophilic groups extends the series of active dialkyl neamines” (Eur J Med Chem, 2018).
Values after ≈ are worked out from the molar mass of the structure shown.

What was measured:
Staphylococcus aureus [1] = assay: Antibacterial activity against Staphylococcus aureus ATCC 25923 by microdilution assay; format: functional
Outline: (§1)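 Broth microdilution MIC per CLSI recommendations, fresh culture in cation-adjusted Mueller-Hinton broth, starting inoculum 10^6 cells.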

Staphylococcus aureus [2] = assay: Antibacterial activity against Staphylococcus aureus SA-1 expressing NorA pump by microdilution assay
Staphylococcus aureus [3] = assay: Antibacterial activity against methicillin-resistant Staphylococcus aureus ATCC 33592 by microdilution assay; format: functional; outline: as §1
Pseudomonas aeruginosa [4] = assay: Antibacterial activity against Pseudomonas aeruginosa ATCC 27853 by microdilution assay; format: functional
Outline: (§2)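 Broth microdilution per CLSI recommendations, using a fresh culture in cation-adjusted Mueller-Hinton broth (CA-MHB) and a starting inoculum of 10^6 cells; the MIC is the value read.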

Pseudomonas aeruginosa [5] = assay: Antibacterial activity against Pseudomonas aeruginosa FO3 harboring AAC6'-2A by microdilution assay; format: functional; outline: as §1
Pseudomonas aeruginosa [6] = assay: Antibacterial activity against Pseudomonas aeruginosa PA22 harboring surexp MexXY by microdilution assay; format: functional; outline: as §1
Pseudomonas aeruginosa [7] = assay: Antibacterial activity against Pseudomonas aeruginosa PA406 harboring triABC deletion mutant by microdilution assay; format: functional; outline: as §1
Acinetobacter lwoffii [8] = assay: Antibacterial activity against Acinetobacter lwoffii ATCC 17925 by microdilution assay; format: functional; outline: as §2
Acinetobacter lwoffii [9] = assay: Antibacterial activity against Acinetobacter lwoffii AI.88-483 harboring APH3'-6A by microdilution assay; format: functional; outline: as §1
Escherichia coli [10] = assay: Antibacterial activity against Escherichia coli PAZ505H8101 harboring AAC6'-1B by microdilution assay; format: functional; outline: as §1
Escherichia coli [11] = assay: Antibacterial activity against Escherichia coli L8058.1 harboring ANT2'-1A by microdilution assay; format: functional; outline: as §1
Klebsiella pneumoniae = assay: Antibacterial activity against Klebsiella pneumoniae 700603 by microdilution assay; format: functional; outline: as §2
[12] = Cytotoxicity against mouse J774 cells assessed as cell viability at 10 uM after 24 hrs by MTT assay relative to control; format: cell-based; conditions: J774 cells, read-out: Activity
Outline: (§3)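 Murine J774 macrophages are exposed for 24 h to compound at 10 or 30 µM, then given 0.2 mg/mL MTT for 1 h. The reaction is stopped with DMSO and OD read at 570 nm; viability is metabolic activity as % of control. The number of independent experiments is given per value.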

[13] = Cytotoxicity against mouse J774 cells assessed as cell viability at 30 uM after 24 hrs by MTT assay relative to control; format: cell-based; conditions: J774 cells, read-out: Activity; outline: as §3
Escherichia coli [14] = assay: microbe, parasite or virus in culture; conditions: ATCC 25922

Molecule | MIC (Staphylococcus aureus [1]) | MIC (Staphylococcus aureus [2]) | MIC (Staphylococcus aureus [3]) | MIC (Pseudomonas aeruginosa [4]) | MIC (Pseudomonas aeruginosa [5]) | MIC (Pseudomonas aeruginosa [6]) | MIC (Pseudomonas aeruginosa [7]) | MIC (Acinetobacter lwoffii [8]) | MIC (Acinetobacter lwoffii [9]) | MIC (Escherichia coli [10]) | MIC (Escherichia coli [11]) | MIC (Klebsiella pneumoniae) | viability at 24 h, 10 µM [12] | viability at 24 h, 30 µM [13] | MIC (Escherichia coli [14])
CCCCCCCCCCCO[C@@H]1[C@@H](O)[C@H](O[C@H]2O[C@H](CN)[C@@H](O)[C@H](O)[C@H]2N)[C@@H](N)C[C@H]1N | 32 µg/mL (≈ 67.1 µM) | 8 µg/mL (≈ 16.8 µM) | 8 µg/mL (≈ 16.8 µM) | > 128 µg/mL | > 128 µg/mL | > 128 µg/mL | 16 µg/mL (≈ 33.6 µM) | 64 µg/mL (≈ 134 µM) | > 128 µg/mL | > 128 µg/mL | > 128 µg/mL | > 128 µg/mL | 74.7% | 83.4% | > 128 µg/mL
CCCCCCCCCCCO[C@@H]1[C@@H](N)[C@@H](O[C@H]2[C@H](O)[C@@H](OCCCCCCC)[C@H](N)C[C@@H]2N)O[C@H](CN)[C@H]1O | 1 µg/mL (≈ 1.74 µM) | 32 µg/mL (≈ 55.7 µM) | 1 µg/mL (≈ 1.74 µM) | 2 µg/mL (≈ 3.48 µM) | 4 µg/mL (≈ 6.96 µM) | 4 µg/mL (≈ 6.96 µM) | 2 µg/mL (≈ 3.48 µM) | 2 µg/mL (≈ 3.48 µM) | > 128 µg/mL | 2 µg/mL (≈ 3.48 µM) | 4 µg/mL (≈ 6.96 µM) | 4 µg/mL (≈ 6.96 µM) | 88.4% | 39.1% | 2 µg/mL (≈ 3.48 µM)
CCCCCCCCCO[C@@H]1[C@@H](N)[C@@H](O[C@H]2[C@H](O)[C@@H](O)[C@H](N)C[C@@H]2N)O[C@H](CN)[C@H]1OCCCCCCCCC | 4 µg/mL (≈ 6.96 µM) | 4 µg/mL (≈ 6.96 µM) | 4 µg/mL (≈ 6.96 µM) | 8 to 16 µg/mL (≈ 13.9 to 27.8 µM) | 8 to 16 µg/mL (≈ 13.9 to 27.8 µM) | 8 to 16 µg/mL (≈ 13.9 to 27.8 µM) | 8 to 16 µg/mL (≈ 13.9 to 27.8 µM) | 4 to 8 µg/mL (≈ 6.96 to 13.9 µM) | 32 µg/mL (≈ 55.7 µM) | 4 to 8 µg/mL (≈ 6.96 to 13.9 µM) | 8 µg/mL (≈ 13.9 µM) | 16 to 32 µg/mL (≈ 27.8 to 55.7 µM) | – | – | 4 to 8 µg/mL (≈ 6.96 to 13.9 µM)
NC[C@H]1O[C@H](O[C@H]2[C@H](O)[C@@H](OCCCCc3ccc4ccccc4c3)[C@H](N)C[C@@H]2N)[C@H](N)[C@@H](OCCCCc2ccc3ccccc3c2)[C@@H]1O | 2 µg/mL (≈ 2.91 µM) | 2 to 4 µg/mL (≈ 2.91 to 5.82 µM) | 2 µg/mL (≈ 2.91 µM) | 4 µg/mL (≈ 5.82 µM) | 8 µg/mL (≈ 11.6 µM) | 8 µg/mL (≈ 11.6 µM) | 8 µg/mL (≈ 11.6 µM) | 2 µg/mL (≈ 2.91 µM) | > 128 µg/mL | 4 µg/mL (≈ 5.82 µM) | 8 µg/mL (≈ 11.6 µM) | 32 µg/mL (≈ 46.6 µM) | – | – | 8 µg/mL (≈ 11.6 µM)
CCCCCCCO[C@@H]1[C@@H](N)[C@@H](O[C@H]2[C@H](O)[C@@H](O)[C@H](N)C[C@@H]2N)O[C@H](CN)[C@H]1O | > 128 µg/mL | > 128 µg/mL | > 128 µg/mL | > 128 µg/mL | > 128 µg/mL | > 128 µg/mL | > 128 µg/mL | 64 µg/mL (≈ 152 µM) | > 128 µg/mL | > 128 µg/mL | > 128 µg/mL | > 128 µg/mL | 77.5% | 70.2% | > 128 µg/mL
GENTAMICIN | 0.25 to 0.5 µg/mL | – | 1 µg/mL | 1 µg/mL | > 128 µg/mL | 4 µg/mL | < 0.25 µg/mL | < 0.25 µg/mL | 2 µg/mL | 1 µg/mL | 64 µg/mL | 4 to 8 µg/mL | – | – | –
NC[C@@H]1O[C@H](O[C@H]2[C@@H](O)[C@H](O[C@@H]3[C@@H](O)[C@H](N)C[C@H](N)[C@H]3O[C@H]3O[C@H](CN)[C@@H](O)[C@H](O)[C@H]3N)O[C@@H]2CO)[C@H](N)[C@@H](O)[C@@H]1O [FRAMYCETIN] | 1 to 2 µg/mL (≈ 1.63 to 3.25 µM) | 0.5 to 1 µg/mL (≈ 0.813 to 1.63 µM) | > 128 µg/mL | 64 µg/mL (≈ 104 µM) | 128 µg/mL (≈ 208 µM) | 32 to 64 µg/mL (≈ 52.1 to 104 µM) | 2 to 4 µg/mL (≈ 3.25 to 6.51 µM) | < 0.25 µg/mL | 64 to 128 µg/mL (≈ 104 to 208 µM) | 4 µg/mL (≈ 6.51 µM) | 1 µg/mL (≈ 1.63 µM) | 4 to 8 µg/mL (≈ 6.51 to 13 µM) | – | – | 2 µg/mL (≈ 3.25 µM)
CCCCCCCCCCCO[C@@H]1[C@@H](N)[C@@H](O[C@H]2[C@H](O)[C@@H](O)[C@H](N)C[C@@H]2N)O[C@H](CN)[C@H]1O | 16 µg/mL (≈ 33.6 µM) | 16 µg/mL (≈ 33.6 µM) | 16 µg/mL (≈ 33.6 µM) | > 128 µg/mL | > 128 µg/mL | > 128 µg/mL | 4 to 8 µg/mL (≈ 8.39 to 16.8 µM) | 32 µg/mL (≈ 67.1 µM) | > 128 µg/mL | 32 µg/mL (≈ 67.1 µM) | 32 µg/mL (≈ 67.1 µM) | > 128 µg/mL | 81.8% | 77.1% | 64 µg/mL (≈ 134 µM)
NC[C@H]1O[C@H](O[C@H]2[C@H](O)[C@@H](OCc3ccc4ccccc4c3)[C@H](N)C[C@@H]2N)[C@H](N)[C@@H](OCc2ccc3ccccc3c2)[C@@H]1O | – | – | – | – | – | – | – | – | – | – | – | – | – | 75.7% | –
